In ChEMBL document CHEMBL5620363, “HIV-1 protease inhibitors with a P1 phosphonate modification maintain potency against drug-resistant variants by increased interactions with flap residues” (Eur J Med Chem, 2023):

Columns and labels:
[1] = test system: Human immunodeficiency virus 1; experiment: (§1) Antiviral activity against wild-type HIV-1 NL4-3 infected in human TZM-bl cells using virus particles harvested from 24 hrs drug-treated human CEM cells infected with virus assessed as reduction in viral infection measured after 48 hrs in TZM-bl cells by Firefly luciferase based assay; type: functional, organism-based; conditions: Human immunodeficiency virus 1, NL4-3, TZM-bl
In short: (§2)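 Virus stocks grown by infecting 3 × 10^6 CEM cells with virus at 37 °C for 2–3 h, then RPMI with medium changes every 48 h until CPE. Infected CEM cells plated onto five-fold serial inhibitor dilutions in RPMI (top 100 μM).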

[2] = test system: Human immunodeficiency virus 1; experiment: as §1, with “drug-resistant” for “wild-type”, “harboring Gag mutation/protease I13V/G16E/V32I/L33F/K45I/M46I/A71V/L76V/V82F/I84V mutant” for “NL4-3”; type: functional, organism-based; conditions: Human immunodeficiency virus 1, TZM-bl; in short: as §2
[3] = test system: Human immunodeficiency virus 1; experiment: as §1, with “drug-resistant” for “wild-type”, “harboring RT mutation/protease I13V/G16E/V32I/L33F/K45I/M46I/A71V/L76V/V82F/I84V mutant” for “NL4-3”; type: functional, organism-based; conditions: Human immunodeficiency virus 1, TZM-bl; in short: as §2
[4] = test system: Human immunodeficiency virus 1; experiment: as §1, with “drug-resistant” for “wild-type”, “harboring protease L10F/L33F/M46I/I47V/I50V/F53L/L63P/A71V/L76S/V82I/I85V/L89I mutant” for “NL4-3”; type: functional, organism-based; conditions: Human immunodeficiency virus 1, TZM-bl
[5] = test system: Human immunodeficiency virus 1; experiment: as §1, with “drug-resistant” for “wild-type”, “harboring protease L10F/V11I/I13V/V32I/L33F/K43T/M46L/I54L/A71V/V82I/I84V/L89M/T91S/Q92R mutant” for “NL4-3”; type: functional, organism-based; conditions: Human immunodeficiency virus 1, TZM-bl; in short: as §2
[6] = test system: Human immunodeficiency virus 1; experiment: as §1, with “drug-resistant” for “wild-type”, “harboring protease L10F/I15V/M46I/I47V/I50V/F53L/A71V/V82I/I84V/L89T mutant” for “NL4-3”; type: functional, organism-based; conditions: Human immunodeficiency virus 1, TZM-bl; in short: as §2
[7] = test system: Human immunodeficiency virus 1; experiment: as §1, with “drug-resistant” for “wild-type”, “harboring protease L10F/I13V/L33F/K45R/M46I/I47V/I50V/F53L/I54L/I66F/A71V/T74A/L76S/V82I mutant” for “NL4-3”; type: functional, organism-based; conditions: Human immunodeficiency virus 1, TZM-bl; in short: as §2
[8] = test system: Human immunodeficiency virus 1; experiment: Antiviral activity against DRV-resistant HIV-1 infected in human TZM-bl cells using virus particles harvested from 24 hrs drug-treated human CEM cells infected with virus assessed as reduction in viral infection measured after 48 hrs in TZM-bl cells by Firefly luciferase based assay; type: functional, organism-based; conditions: Human immunodeficiency virus 1, TZM-bl; in short: as §2
[9] = test system: Human immunodeficiency virus 1; experiment: Selectivity ratio of EC50 for drug-resistant HIV-1 harboring Gag mutation/protease I13V/G16E/V32I/L33F/K45I/M46I/A71V/L76V/V82F/I84V mutant infected in human TZM-bl cells to EC50 for wild-type HIV-1 NL4-3 infected in human TZM-bl cells; type: functional
[10] = test system: Human immunodeficiency virus 1; experiment: Selectivity ratio of EC50 for drug-resistant HIV-1 harboring RT mutation/protease I13V/G16E/V32I/L33F/K45I/M46I/A71V/L76V/V82F/I84V mutant infected in human TZM-bl cells to EC50 for wild-type HIV-1 NL4-3 infected in human TZM-bl cells; type: functional
[11] = test system: Human immunodeficiency virus 1; experiment: Selectivity ratio of EC50 for drug-resistant HIV-1 harboring protease L10F/L33F/M46I/I47V/I50V/F53L/L63P/A71V/L76S/V82I/I85V/L89I mutant infected in human TZM-bl cells to EC50 for wild-type HIV-1 NL4-3 infected in human TZM-bl cells; type: functional
[12] = test system: Human immunodeficiency virus 1; experiment: Selectivity ratio of EC50 for drug-resistant HIV-1 harboring protease L10F/V11I/I13V/V32I/L33F/K43T/M46L/I54L/A71V/V82I/I84V/L89M/T91S/Q92R mutant infected in human TZM-bl cells to EC50 for wild-type HIV-1 NL4-3 infected in human TZM-bl cells; type: functional
[13] = test system: Human immunodeficiency virus 1; experiment: Selectivity ratio of EC50 for drug-resistant HIV-1 harboring protease L10F/I15V/M46I/I47V/I50V/F53L/A71V/V82I/I84V/L89T mutant infected in human TZM-bl cells to EC50 for wild-type HIV-1 NL4-3 infected in human TZM-bl cells; type: functional
[14] = test system: Human immunodeficiency virus 1; experiment: Selectivity ratio of EC50 for drug-resistant HIV-1 harboring protease L10F/I13V/L33F/K45R/M46I/I47V/I50V/F53L/I54L/I66F/A71V/T74A/L76S/V82I mutant infected in human TZM-bl cells to EC50 for wild-type HIV-1 NL4-3 infected in human TZM-bl cells; type: functional
[15] = test system: Human immunodeficiency virus 1; experiment: Selectivity ratio of EC50 for DRV-resistant HIV-1 infected in human TZM-bl cells to EC50 for wild-type HIV-1 NL4-3 infected in human TZM-bl cells; type: functional

For CCC(CC)CN(C[C@@H](O)[C@H](Cc1ccccc1)NC(=O)O[C@H]1CO[C@H]2OCC[C@H]21)S(=O)(=O)c1ccc(OC)cc1, the EC50 [1] was 3 nM, the EC50 [2] was 140 nM and the EC50 [3] was 250 nM. The EC50 [4] was 800 nM, the EC50 [5] was 5380 nM and the EC50 [6] was 21800 nM. The EC50 [7] was 16700 nM, the EC50 [8] was 1600 nM and the “Ratio EC50” value [9] was 47. For the same compound, the “Ratio EC50” value [10] was 83, the “Ratio EC50” value [11] was 267 and the “Ratio EC50” value [12] was 1793. For the same compound, the “Ratio EC50” value [13] was 7267, the “Ratio EC50” value [14] was 5567 and the “Ratio EC50” value [15] was 533.
